What was measured:
Format in all cases: cell-based
[1] = molecular target: T1, ATP-dependent translocase ABCB1 (Homo sapiens, UniProt P08183); experiment: Inhibition of p-gp in human KB/VCR cells assessed as potentiation of 1 uM docetaxel-induced cytotoxicity at 5 uM after 72 hrs by MTT assay
Procedure, shortened: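 KBvcr cells seeded at 5 × 10^3 per well were cotreated with 5 μM compound and 1 μM docetaxel for 72 h. Survival (%) was read by MTT and compared with wells without docetaxel.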

[2] = Cytotoxicity against human KB/VCR cells assessed as cell viability at 5 uM after 72 hrs by MTT assay
Procedure, shortened: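 KB/VCR cells in DMEM with 10% FBS and penicillin/streptomycin, 37 °C, 5% CO2. Cells were allowed to attach for 12 h, then exposed to compound for 72 h. MTT was added for 4 h and formazan read at 490 nm.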

[3] = molecular target: T1, ATP-dependent translocase ABCB1; experiment: Inhibition of p-gp in human KB/VCR cells assessed as intracellular accumulation of adriamycin at 5 uM after 3 hrs by fluorescence assay relative to control
Procedure, shortened: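 KBvcr cells plated at 1 × 10^5 per well were given ADM (final 10 μM) with 5 μM compound for 3 h. After ice-cold PBS wash and lysis in 1% SDS, intrinsic ADM fluorescence (ex 485/em 590 nm) was read. Results are expressed as a ratio to the ADM-only control, mean ± SD, n = 3.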

[4] = molecular target: T1, ATP-dependent translocase ABCB1; experiment: Inhibition of p-gp in human KB/VCR cells assessed as potentiation of adriamycin-induced cytotoxicity at 5 uM after 72 hrs by MTT assay
[5] = molecular target: T1, ATP-dependent translocase ABCB1; experiment: Inhibition of p-gp in human KB/VCR cells assessed as potentiation of vincristine-induced cytotoxicity at 5 uM after 72 hrs by MTT assay
[6] = molecular target: T1, ATP-dependent translocase ABCB1; experiment: Inhibition of p-gp in human KB/VCR cells assessed as intracellular accumulation of rhodamine123 at 0.5 uM after 2 hrs by microplate fluorometric analysis
Procedure, shortened: (§1)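 KBvcr cells plated at 1 × 10^5 per well were pretreated with graded compound concentrations, then given Rhodamine123 10 μM for 2 h at 37 °C. Cells were washed with ice-cold PBS and lysed in 1% SDS. Fluorescence (ex 494/em 517 nm) was read on a microplate fluorometer and compared with untreated cells. Three independent experiments.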

[7] = molecular target: T1, ATP-dependent translocase ABCB1; experiment: Inhibition of p-gp in human KB/VCR cells assessed as intracellular accumulation of rhodamine123 after 2 hrs by microplate fluorometric analysis
Procedure, shortened: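 KBvcr cells plated at 1 × 10^5 per well and incubated 2 h at 37 °C in CO2 incubator with 10 μM Rhodamine123, with or without test compounds. Cells washed with ice-cold PBS, then lysed in 1% SDS/PBS. Fluorescence read at ex 494/em 517 nm. Accumulation ratio taken relative to untreated cells. Mean SD of three independent experiments.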

[8] = molecular target: T1, ATP-dependent translocase ABCB1; experiment: Inhibition of p-gp in human KB/VCR cells assessed as potentiation of 100 nM docetaxel-induced cytotoxicity after 72 hrs by MTT assay
Procedure, shortened: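 KBvcr cells cultured 72 h with fixed 100 nM docetaxel and graded modulator concentrations. Viability read by MTT, formazan at 490 nm. EC50 calculated from dose–response. Mean SD of three independent experiments.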

[9] = molecular target: T1, ATP-dependent translocase ABCB1; experiment: Inhibition of p-gp in human KB/VCR cells assessed as potentiation of adriamycin-induced cytotoxicity at 5 uM after 72 hrs by MTT assay relative to verapamil
[10] = molecular target: T1, ATP-dependent translocase ABCB1; experiment: Inhibition of p-gp in human KB/VCR cells assessed as intracellular accumulation of rhodamine123 at 2 uM after 2 hrs by microplate fluorometric analysis; procedure, shortened: as §1
[11] = molecular target: T1, ATP-dependent translocase ABCB1; experiment: Inhibition of p-gp in human KB/VCR cells assessed as potentiation of vincristine-induced cytotoxicity at 5 uM after 72 hrs by MTT assay relative to verapamil
[12] = molecular target: T1, ATP-dependent translocase ABCB1; experiment: Inhibition of p-gp in human KB/VCR cells assessed as intracellular accumulation of rhodamine123 at 3 uM after 2 hrs by microplate fluorometric analysis; procedure, shortened: as §1
[13] = molecular target: T1, ATP-dependent translocase ABCB1; experiment: Inhibition of p-gp in human KB/VCR cells assessed as potentiation of 1 uM docetaxel-induced cytotoxicity at 5 uM after 72 hrs by MTT assay relative to verapamil
[14] = molecular target: T1, ATP-dependent translocase ABCB1; experiment: Inhibition of p-gp in human KB/VCR cells assessed as intracellular accumulation of rhodamine123 at 1 uM after 2 hrs by microplate fluorometric analysis; procedure, shortened: as §1

T1 sequence (P08183 whole entry): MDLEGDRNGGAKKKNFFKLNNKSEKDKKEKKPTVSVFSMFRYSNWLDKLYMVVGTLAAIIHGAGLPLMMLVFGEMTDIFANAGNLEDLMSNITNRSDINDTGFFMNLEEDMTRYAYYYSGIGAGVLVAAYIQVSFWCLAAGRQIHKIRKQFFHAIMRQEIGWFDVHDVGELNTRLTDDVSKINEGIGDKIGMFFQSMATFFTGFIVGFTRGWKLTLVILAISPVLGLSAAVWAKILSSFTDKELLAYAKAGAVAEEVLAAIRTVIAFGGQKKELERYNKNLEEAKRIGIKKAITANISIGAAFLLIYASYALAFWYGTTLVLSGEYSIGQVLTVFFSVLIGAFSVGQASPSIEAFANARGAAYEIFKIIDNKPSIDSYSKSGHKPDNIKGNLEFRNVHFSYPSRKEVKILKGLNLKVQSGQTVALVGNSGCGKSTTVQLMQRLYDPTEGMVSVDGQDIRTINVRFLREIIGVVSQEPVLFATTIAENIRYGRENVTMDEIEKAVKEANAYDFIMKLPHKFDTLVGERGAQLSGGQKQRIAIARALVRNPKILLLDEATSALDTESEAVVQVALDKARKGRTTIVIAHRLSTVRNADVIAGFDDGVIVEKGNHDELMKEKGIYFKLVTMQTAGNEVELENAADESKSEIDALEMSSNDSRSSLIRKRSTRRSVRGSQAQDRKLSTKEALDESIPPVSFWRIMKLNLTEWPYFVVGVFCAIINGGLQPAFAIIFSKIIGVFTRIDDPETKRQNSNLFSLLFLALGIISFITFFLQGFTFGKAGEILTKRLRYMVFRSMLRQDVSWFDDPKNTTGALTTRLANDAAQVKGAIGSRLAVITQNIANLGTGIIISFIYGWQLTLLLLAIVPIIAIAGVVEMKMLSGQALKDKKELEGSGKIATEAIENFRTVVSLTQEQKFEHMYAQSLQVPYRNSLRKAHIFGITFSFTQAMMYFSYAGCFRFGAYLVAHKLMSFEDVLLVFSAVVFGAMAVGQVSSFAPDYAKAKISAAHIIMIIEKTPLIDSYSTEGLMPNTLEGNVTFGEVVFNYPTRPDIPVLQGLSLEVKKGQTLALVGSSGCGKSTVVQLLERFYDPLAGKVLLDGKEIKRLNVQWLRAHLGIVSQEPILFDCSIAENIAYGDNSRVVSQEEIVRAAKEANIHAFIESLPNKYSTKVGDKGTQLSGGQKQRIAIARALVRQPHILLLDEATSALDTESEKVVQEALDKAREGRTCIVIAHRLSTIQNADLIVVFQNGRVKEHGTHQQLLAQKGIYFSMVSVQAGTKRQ

CC1(C)[C@@H](O)CC[C@]2(C)[C@H]3C[C@@H](O)[C@@H]4[C@@H]([C@@](C)(O)CCCNCCc5ccc6c(c5)OCO6)CC[C@@]4(C)[C@]3(C)CC[C@@H]12
inhibition (INH) [1]: Active

CC1(C)[C@@H](O)CC[C@]2(C)[C@H]3C[C@@H](O)[C@@H]4[C@@H]([C@@](C)(O)CCCNCCCc5ccccc5)CC[C@@]4(C)[C@]3(C)CC[C@@H]12
Activity [2]: Toxic | inhibition (INH) [1]: Active | fold change (FC) [3]: 1.3

CC1(C)[C@@H](O)CC[C@]2(C)[C@H]3C[C@@H](O)[C@@H]4[C@@H]([C@@](C)(O)CCCNCc5ccccn5)CC[C@@]4(C)[C@]3(C)CC[C@@H]12
inhibition (INH) [1]: Active

CC1(C)[C@@H](O)CC[C@]2(C)[C@H]3C[C@@H](O)[C@@H]4[C@@H]([C@@](C)(O)CCCNCc5cccnc5)CC[C@@]4(C)[C@]3(C)CC[C@@H]12
inhibition (INH) [1]: Active | fold change (FC) [3]: 1.3 | inhibition (INH) [4]: Active | inhibition (INH) [5]: Active

CC1(C)[C@@H](O)CC[C@]2(C)[C@H]3C[C@@H](O)[C@@H]4[C@@H]([C@@](C)(O)CCCNCc5ccncc5)CC[C@@]4(C)[C@]3(C)CC[C@@H]12
inhibition (INH) [1]: Active

COc1ccc(NCCC[C@](C)(O)[C@H]2CC[C@]3(C)[C@@H]2[C@H](O)C[C@@H]2[C@@]4(C)CC[C@H](O)C(C)(C)[C@@H]4CC[C@]23C)cc1
inhibition (INH) [1]: Not Active

CC1(C)[C@@H](O)CC[C@]2(C)[C@H]3C[C@@H](O)[C@@H]4[C@@H]([C@@](C)(O)CCCNCc5ccccc5)CC[C@@]4(C)[C@]3(C)CC[C@@H]12
RFU [6]: 39800 | inhibition (INH) [7]: Dose-dependent effect | inhibition (INH) [1]: Active | fold change (FC) [3]: 1.3 | inhibition (INH) [8]: Dose-dependent effect | fold change (FC) [9]: 1.3 | RFU [10]: 57000 | fold change (FC) [11]: 1.3 | RFU [12]: 95300 | fold change (FC) [13]: 1.5

C[C@H](NCCC[C@](C)(O)[C@H]1CC[C@]2(C)[C@@H]1[C@H](O)C[C@@H]1[C@@]3(C)CC[C@H](O)C(C)(C)[C@@H]3CC[C@]12C)c1ccccc1
Activity [2]: Toxic | inhibition (INH) [1]: Active

COc1ccc(CNCCC[C@](C)(O)[C@H]2CC[C@]3(C)[C@@H]2[C@H](O)C[C@@H]2[C@@]4(C)CC[C@H](O)C(C)(C)[C@@H]4CC[C@]23C)cc1
inhibition (INH) [1]: Active

CC1(C)[C@@H](O)CC[C@]2(C)[C@H]3C[C@@H](O)[C@@H]4[C@@H]([C@@](C)(O)CCCNCc5ccc(F)cc5)CC[C@@]4(C)[C@]3(C)CC[C@@H]12
Activity [2]: Toxic | inhibition (INH) [1]: Active

CC1(C)[C@@H](O)CC[C@]2(C)[C@H]3C[C@@H](O)[C@@H]4[C@@H]([C@@](C)(O)CCCNCc5ccc(Cl)cc5)CC[C@@]4(C)[C@]3(C)CC[C@@H]12
Activity [2]: Toxic | inhibition (INH) [1]: Active

COc1ccc(CNCCC[C@](C)(O)[C@H]2CC[C@]3(C)[C@@H]2[C@H](O)C[C@@H]2[C@@]4(C)CC[C@H](O)C(C)(C)[C@@H]4CC[C@]23C)cc1OC
inhibition (INH) [1]: Active

CC1(C)[C@@H](O)CC[C@]2(C)[C@H]3C[C@@H](O)[C@@H]4[C@@H]([C@@](C)(O)CCCNCCc5ccc(Cl)cc5)CC[C@@]4(C)[C@]3(C)CC[C@@H]12
Activity [2]: Toxic | inhibition (INH) [1]: Active | fold change (FC) [3]: 1.3

CC1(C)[C@@H](O)CC[C@]2(C)[C@H]3C[C@@H](O)[C@@H]4[C@@H]([C@@](C)(O)CCCNCCc5ccc([N+](=O)[O-])cc5)CC[C@@]4(C)[C@]3(C)CC[C@@H]12
Activity [2]: Toxic | inhibition (INH) [1]: Active | fold change (FC) [3]: 1.3

COc1ccc(CCNCCC[C@](C)(O)[C@H]2CC[C@]3(C)[C@@H]2[C@H](O)C[C@@H]2[C@@]4(C)CC[C@H](O)C(C)(C)[C@@H]4CC[C@]23C)cc1OC
inhibition (INH) [1]: Active | fold change (FC) [3]: 1.3 | inhibition (INH) [4]: Active | inhibition (INH) [5]: Active

CNCCC[C@](C)(O)[C@H]1CC[C@]2(C)[C@@H]1[C@H](O)C[C@@H]1[C@@]3(C)CC[C@H](O)C(C)(C)[C@@H]3CC[C@]12C
inhibition (INH) [1]: Not Active

CCNCCC[C@](C)(O)[C@H]1CC[C@]2(C)[C@@H]1[C@H](O)C[C@@H]1[C@@]3(C)CC[C@H](O)C(C)(C)[C@@H]3CC[C@]12C
inhibition (INH) [1]: Not Active

CCCNCCC[C@](C)(O)[C@H]1CC[C@]2(C)[C@@H]1[C@H](O)C[C@@H]1[C@@]3(C)CC[C@H](O)C(C)(C)[C@@H]3CC[C@]12C
inhibition (INH) [1]: Not Active

CC(C)NCCC[C@](C)(O)[C@H]1CC[C@]2(C)[C@@H]1[C@H](O)C[C@@H]1[C@@]3(C)CC[C@H](O)C(C)(C)[C@@H]3CC[C@]12C
inhibition (INH) [1]: Not Active

CC(C)(C)NCCC[C@](C)(O)[C@H]1CC[C@]2(C)[C@@H]1[C@H](O)C[C@@H]1[C@@]3(C)CC[C@H](O)C(C)(C)[C@@H]3CC[C@]12C
inhibition (INH) [1]: Not Active

CC1(C)[C@@H](O)CC[C@]2(C)[C@H]3C[C@@H](O)[C@@H]4[C@@H]([C@@](C)(O)CCCNC5CC5)CC[C@@]4(C)[C@]3(C)CC[C@@H]12
inhibition (INH) [1]: Not Active

CC1(C)[C@@H](O)CC[C@]2(C)[C@H]3C[C@@H](O)[C@@H]4[C@@H]([C@@](C)(O)CCCNCCCn5ccnc5)CC[C@@]4(C)[C@]3(C)CC[C@@H]12
inhibition (INH) [1]: Not Active

CC1(C)[C@@H](O)CC[C@]2(C)[C@H]3C[C@@H](O)[C@@H]4[C@@H]([C@@](C)(O)CCCNCCN5CCNCC5)CC[C@@]4(C)[C@]3(C)CC[C@@H]12
inhibition (INH) [1]: Not Active

CC1(C)[C@@H](O)CC[C@]2(C)[C@H]3C[C@@H](O)[C@@H]4[C@@H]([C@@](C)(O)CCCNCCCO)CC[C@@]4(C)[C@]3(C)CC[C@@H]12
inhibition (INH) [1]: Not Active

CC(C)=CCC[C@](C)(O)[C@H]1CC[C@]2(C)[C@@H]1[C@H](O)C[C@@H]1[C@@]3(C)CC[C@H](O)C(C)(C)[C@@H]3CC[C@]12C
Activity [2]: Non-toxic | inhibition (INH) [1]: Not Active

COc1ccc(CCN(C)CCC[C@@](C#N)(c2ccc(OC)c(OC)c2)C(C)C)cc1OC
RFU [6]: 35900 | RFU [14]: 46100 | RFU [10]: 53000 | RFU [12]: 98700
